The full list was thinned out, with hits kept by preference.
UPR XBP1 act = adaptive UPR (XBP1) activation. activation, % at 20 µM. CHO-XBP1 luciferase reporter, IRE1-XBP1 UPR activation, luminescence; percent of tunicamycin response, DMSO as zero. 330,000 tested, 0.33% active;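 active = versus positive control, 20 µM dose yields 30% or more activation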;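 also: 100% = tunicamycin at 10 µg/mL and 0% = DMSO only wells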
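Material: CHO cell line with stable XBP1 luciferase reporter; buffer or medium: F12 medium containing 10% fetal bovine serum; compound: single point, 20 µM final compound, 1% DMSO; incubation: 6 h treatment, 37 °C; measured by: glow luminescence from Steady-Glo reagent; evaluation: activation, % of tunicamycin; control set: tunicamycin high, DMSO low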
V-ATPase pH = yeast V-ATPase proton transport regulation by pHLuorin; S. cerevisiae, pHLuorin cytosolic pH fluorescence; AID 504577; 350,000 tested, 0.37% active; response, % at 10 µM; in the data active = response mostly above about 7.3%, no sharp cut-off; inactive = mostly below about 5.4%; also: actives read high
Tb MetRS inh = blocks T. brucei methionyl-tRNA synthetase activity; purified T. brucei MetRS, ATP depletion, Kinase-Glo luminescence; inhibition, % at 11.9 µM; 360,000 tested, 0.4% active; AID 624268;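 active = inhibition above a per-plate cutoff of the control wells' mean inhibition plus 3 SD, cut at about 5.5% in these data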;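 also: 0% = DMSO wells median and 100% = median of wells with control inhibitor compound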
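System: purified T. brucei MetRS enzyme / Detection: Kinase-Glo luciferase luminescence reporting remaining unconsumed ATP / Medium: HEPES buffer with MgCl2, KCl, DTT, spermine, BSA, pyrophosphatase / Replication: singlicate, one well per compound / Evaluation: percent inhibition relative to median high and low control wells / Schedule: 2 h aminoacylation at 25 °C after 15 min preincubation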
CHOP UPR activ = activators of apoptotic arm of unfolded protein response (CHOP). CHO-CHOP luciferase reporter, UPR activation, luminescence; percent of tunicamycin response over DMSO baseline. activation, % at 10 µM. 330,000 tested, 0.34% active. AID 449763;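 active = at 10 µM dose, activation of 40% or more, normalized to positive control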;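 also: 100% = tunicamycin at 10 µg/mL and 0% = DMSO alone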
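Evaluation: % reporter activation, DMSO baseline versus tunicamycin full activation; System: CHO-CHOP luciferase reporter cell line; Input: 500 cells/well; Incubation: 6 h compound treatment, 37 °C; Measured by: Steady-Glo luciferase luminescence; Dosing: one dose, 10 µM in 0.5% DMSO; Buffer or medium: F12 medium, 10% FBS; Benchmarks: positive tunicamycin 10 µg/mL, negative DMSO alone.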
CHOP inhibitor = CHOP inhibition in unfolded protein response. inhibition, % at 10 µM. 220,000 tested, 3.8% active. AID 2732. CHO-K1 CHOP-promoter luciferase, tunicamycin-induced, 15-18 h;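 active = compounds that reduced the stress-induced luciferase reporter signal by more than about 70% of percent inhibition, limit read from the data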;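 also: 0% = tunicamycin plus vehicle and 100% = wells without tunicamycin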
CHOP confirm = confirmation of CHOP induction inhibitors; inhibition, % at 10 µM; shares compounds with CHOP inhibitor; 2,100 tested, 45% active; CHO-CHOP promoter luciferase reporter, tunicamycin-induced, luminescence; AID 504437;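 active = mean of three repeat readings of reporter signal inhibition above a set limit, cut at about 70% in these data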;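 also: 0% = tunicamycin plus vehicle and 100% = wells lacking tunicamycin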
Numbers without * were called inactive; . = no result shown.

SMILES	UPR XBP1 act	V-ATPase pH	Tb MetRS inh	CHOP UPR activ	CHOP inhibitor	CHOP confirm
COc1ccc(/C=N/NC(=O)COc2ccccc2-c2ccccc2)cc1	9.1	3.3	-0.6	0.8	106.4*	10.7
Cc1ccc2nc(N(CCCN(C)C)C(=O)c3ccc(S(=O)(=O)N(C)C)cc3)sc2c1	-0.5	-0.6	-0.3	3.3	10.6	.
COC(=O)[C@]12CCCCC=C1N(Cc1ccc3c(c1)OCO3)C(=O)[C@H](CC(=O)N1CCN(C(=O)C3CC3)CC1)C2	.	.	-0.6	.	.	.
Cc1cccc(C)c1-n1nnnc1C1c2ccccc2C(=O)N1CCc1ccc(O)cc1 (stereo not drawn)	.	.	-1.6	.	.	.
O=C(CCCCCNc1nc(=S)[nH]c2ccccc12)NCCC1=CCCCC1	2.8	-0.6	-0.1	-0.8	100.8*	21.7
Cc1nc(COC(=O)c2cc(O)c3ccccc3c2O)cs1	.	0.4	-0.9	.	103.8*	119.7*
Cc1ccc(C(=O)Nc2sc3c(c2C(=O)NCc2ccco2)CCCC3)cc1	25.3	-4.2	0.2	1.9	104.0*	-104.6
CN(C)c1ccc(/C=C/c2ccc3c4ccccc4ccc3[n+]2-c2ccccc2)cc1	.	-1.6	-2.3	.	107.7*	123.1*
COc1ccc(NC(=O)CC2SC(=N)N(c3ccccc3)C2=O)c(OC)c1 (stereo not drawn)	-0.3	-1.5	0.6	0.6	-13.5	.
O=C(CCN1C(=O)C2CC=CCC2C1=O)Nc1ccc(S(=O)(=O)N2CCCCC2)cc1 (stereo not drawn)	-0.8	0.0	0.1	-1.7	.	.
NC(=O)COC(=O)c1sc2ccccc2c1Cl	-0.3	0.4	-0.6	2.1	2.7	.
Cc1ccc(C)c(NS(=O)(=O)c2cc(C(=O)NCCSC3CCCCC3)ccc2C)c1	-3.3	-2.0	0.5	-1.6	69.7	.
Cc1ccc(NC2=C/C(=N/S(=O)(=O)c3cccs3)c3ccccc3C2=O)cc1C	.	0.8	-1.2	.	-70.5	.
O=C(NC1CCSc2ccccc21)c1cccc([N+](=O)[O-])c1 (stereo not drawn)	-2.3	-3.4	-1.4	0.0	.	.
CC1=C(C(=O)OCc2ccccc2)C(c2ccc([N+](=O)[O-])cc2)NC(=O)N1CCCCCC(=O)O (stereo not drawn)	1.5	-2.6	-0.2	2.9	-5.0	.
Cc1ccc(S(=O)(=O)N2[C@H](CC(=O)Oc3ccccc3)OC[C@@H]2C(C)C)cc1	.	.	0.4	.	.	.
CCOc1ccc(N2C(=O)CC(SCc3nc4ccccc4[nH]3)C2=O)cc1 (stereo not drawn)	-4.1	2.5	1.6	-0.6	-5.0	.
CN1C(=O)C(c2cn(C)c3ccccc23)(c2cn(C)c3ccccc23)c2cc(Br)ccc21	.	.	0.1	.	.	.
CN(C(=O)c1cccc(NC(=O)Cc2ccc(NC(=O)C3CCCN(C(=O)C4CCCCC4)C3)cc2)c1)C1CCCCC1 (stereo not drawn)	.	0.0	0.2	.	.	.
O=C(Nc1ccccc1)Nc1nc(-c2ccc(F)cc2)cs1	3.2	-1.4	0.1	2.5	105.9*	8.2
COc1ccccc1OCCSc1nc2ccccc2c(=O)[nH]1	3.1	1.7	-1.0	3.3	-1.7	.
O=S(=O)(Nc1ccc(-c2csc(-c3ccccc3)n2)cc1)c1ccc(F)cc1	1.3	-3.9	-0.3	3.6	104.8*	36.2
CC(=O)N1c2ccccc2C2CCCC[C@H]21 (stereo partly drawn)	-0.3	1.1	-0.5	0.3	.	.
O=C(c1ccc(Cl)cc1)N1CCC(O)(CSc2ccccc2)CC1	-3.8	-0.6	0.0	-0.9	-10.0	.
CCOC(=O)CSC1=NC(=O)/C(=C\c2ccc(OC(C)=O)cc2)S1	11.9	-0.5	0.8	8.0	106.4*	28.3
SMILES	UPR XBP1 act	V-ATPase pH	Tb MetRS inh	CHOP UPR activ	CHOP inhibitor	CHOP confirm
O=C(Nc1nc2c(Cl)cccc2s1)c1ccc([N+](=O)[O-])o1	-0.7	-1.4	-0.5	0.2	.	.
Cc1cc(C)c(S(=O)(=O)c2ccccc2)c(OC(=O)c2cc(F)c(F)cc2Cl)n1	-1.2	2.4	-1.5	0.1	107.5*	138.6*
CCc1cc(-c2n[nH]c(C)c2Oc2ccc(C(C)C)cc2)c(O)cc1O	0.5	-2.1	0.0	-2.3	112.7*	114.3*
CCCCN1C(=O)C2(NNc3ccccc3O2)c2ccccc21 (stereo not drawn)	1.7	0.6	0.4	-0.9	102.8*	-2.0
O=C(COC(=O)CCS(=O)(=O)c1ccc(F)cc1)NC1CCCCC1	1.0	1.8	-0.2	0.2	.	.
C/C(=C\c1ccco1)C1C(C#N)=C(N)Oc2n[nH]c(-c3ccc(C)cc3)c21 (stereo not drawn)	3.1	-4.4	1.1	-0.5	105.0*	113.8*
Cc1ccc(-c2nc(C(Cl)Cl)c3ccccc3n2)cc1	5.1	-0.7	-0.5	28.2	103.1*	100.3*
Cc1nc(NCc2ccc3c(c2)OCO3)c2nnn(Cc3ccccc3)c2n1	5.4	-3.5	-0.7	0.4	101.1*	65.5
Cc1oc(=O)c(NC(=O)c2cccc(Cl)c2)cc1C(=O)c1ccccc1	15.6	5.7	-0.5	12.0	103.9*	64.2
Cc1ccc(SCC(=O)NNC(=O)CNC(=O)c2ccccc2F)cc1	1.5	-0.2	0.1	-0.4	.	.
CCOC(=O)c1oc2ccc(S(=O)(=O)n3nc(-c4ccc(Cl)cc4)cc3N)cc2c1C	0.7	-4.8	-0.3	-1.1	34.3	.
O=C(CCC(=O)c1cccs1)NCc1cccc(Cl)c1	-4.2	1.4	-0.2	0.4	.	.
Cc1ccc(NC(=O)C(=O)NCC2OCCc3ccccc32)cc1 (stereo not drawn)	2.5	6.8	-0.2	2.7	104.9*	101.9*
Cn1nc(-c2ccccc2)cc1NC(=O)Nc1ccc(C(C)(C)C)cc1	-1.7	12.1	-1.0	-1.2	105.4*	81.1*
O=C(Nc1cccc(C(F)(F)F)c1)c1cccnc1N1CCN(CCO)CC1	-1.9	-5.5	-0.4	2.3	22.0	.
O=C(NNc1nc2ccccc2s1)Nc1ccc(Cl)c(Cl)c1	-4.5	0.9	1.5	-1.2	105.6*	-67.2
Cc1ccc(-c2[nH]ncc2/C=N/n2c(COc3ccccc3C)nc3ccccc3c2=O)cc1	19.6	1.8	0.0	22.7	100.1*	4.5
CCOC(=O)C1CCN(C(=O)/C=C/c2ccccc2)CC1	2.3	0.6	-0.9	3.1	-5.6	.
Cc1ccc(C)c(-n2nnnc2Sc2nnnn2-c2ccccc2)c1	-2.9	-2.8	0.1	5.8	.	23.9
FC(F)C(F)(F)C(F)(F)C(F)(F)c1cc(-c2ccccc2)n[nH]1	0.2	-3.5	-0.5	0.2	106.1*	110.6*
CCc1ccc(-c2cc(C(=O)N3N=C(C(F)F)CC3(O)C(F)F)c3ccccc3n2)cc1 (stereo not drawn)	8.9	2.8	-1.0	7.8	110.3*	112.8*
COc1ccc2nc(NC(=O)C3CCCN(S(=O)(=O)c4cccs4)C3)sc2c1 (stereo not drawn)	-4.2	2.8	-1.6	-1.2	96.2*	51.1
O=C(Cn1c(C(F)(F)F)nc2ccccc21)N=Nc1c(O)[nH]c2ccc(Br)cc12	20.6	-0.2	0.1	-0.2	105.5*	115.5*
Fc1cccc(/C=N/NC(=S)Nc2ccccc2Cl)c1	-0.6	-0.6	-1.1	2.2	103.9*	-32.9
O=C(/C(=C/O)N=Nc1ccc(Cl)cc1)c1ccncc1	13.3	1.0	-0.8	0.2	48.2	.
